The values that follow come from PubChem BioAssay AID463185 (Molecular Libraries Program, Specialized Chemistry Center, …, 2010).

For the assay, the system named is HeLa UbG76V-GFP reporter degradation, GFP imaging. The assay is described as follows: inhibitors of p97-dependent reporter degradation, dose response, imaging, human cells (AID 463185). The gist of the method:
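System: UbG76V-GFP reporter HeLa cells. Buffer or medium: 2.5% FBS medium plus cycloheximide 50 µg/mL. Reagent: MG132 4 µM reporter accumulation step. Timing: 1 h MG132, chase read 70–170 min. Technique: per-cell GFP fluorescence imaging. Read-out: IC50 from residual GFP decay rate.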

Activity calls are given as the source filed them.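 Rule for the calls: active = IC50 at or below 10 µM; inactive = the rest.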

What is called IC50 is the concentration needed to halve the response being measured. Take `CCc1nc2ccccc2n1CC(=O)OC/C(O)=C(/C#N)c1nc2ccccc2[nH]1`: the IC50 is 7.2 µM. Turning to `Fc1ccccc1CNc1nc(NCc2ccccc2)c2ccccc2n1`, the IC50 is 3.4 µM. Take `CCc1ccc(Nc2nc(N)nc(CCl)n2)cc1`: the IC50 is 18 µM (inactive). On to `Clc1cccc(CNc2nc(NCc3ccccc3)c3ccccc3n2)c1`, for which the IC50 is 3.7 µM. For the molecule `FC(F)(F)c1cc(CNc2nc(NCc3ccccc3)c3ccccc3n2)ccc1Cl`, the IC50 is 4.6 µM. As for `COc1cccc(Nc2nc(N)nc(CCl)n2)c1`, the IC50 was 23 µM (inactive). For `Cc1ccc(Nc2nc(N)nc(CCl)n2)cc1`, the IC50 is 26 µM (inactive). In the case of `Nc1nc(Nc2cccc(Cl)c2)nc(C(Cl)Cl)n1`, the IC50 was 13 µM (inactive). As to `N#C/C(=C(\O)COC(=O)COc1cccc(Br)c1)c1nc2ccccc2[nH]1`, the IC50 was 5.9 µM. In the case of `Nc1nc(CCl)nc(Nc2cccc3ccccc23)n1` it was 14 µM (inactive). As for `FC(F)(F)c1ccc(CNc2nc(NCc3ccccc3)c3ccccc3n2)cc1`, the IC50 was 2.5 µM. Turning to `c1ccc(CNc2nc(NCc3ccccc3)c3ccccc3n2)cc1`, the IC50 was 2.3 µM. Regarding `Brc1cccc(CNc2nc(NCc3ccccc3)c3ccccc3n2)c1`, the IC50 is 1.3 µM. `Cc1cc(C)cc(OCC(=O)OC/C(O)=C(/C#N)c2nc3ccccc3[nH]2)c1`: the IC50 was 13 µM (inactive).

`Cc1ccc(CNc2nc(NCc3ccccc3)c3ccccc3n2)cc1`: the IC50 is 2.4 µM. With `Nc1nc(CCl)nc(N2CCCc3ccccc32)n1`, the IC50 is 17 µM (inactive). As to `N#C/C(=C(\O)COC(=O)COc1ccc(Cl)cc1)c1nc2ccccc2[nH]1`, the IC50 was 2.6 µM. On to `N#C/C(=C(\O)COC(=O)c1ccccc1Cc1ccccc1)c1nc2ccccc2[nH]1`, for which the IC50 is 3.4 µM.

Turning to `CC(C)c1ccc(Nc2nc(N)nc(CCl)n2)cc1`, the IC50 is 14 µM (inactive).

For the molecule `Nc1nc(CCl)nc(Nc2ccc(Cl)c(Cl)c2)n1`, the IC50 was 5.7 µM. As to `Cc1cccc(CNc2nc(NCc3ccccc3)c3ccccc3n2)c1`, the IC50 was 4.1 µM. On to `Nc1nc(CCl)nc(N(c2ccccc2)c2ccccc2)n1`, for which the IC50 was 10 µM. As to `CCCOc1ccc(C(=O)CCC(=O)OC/C(O)=C(/C#N)c2nc3ccccc3[nH]2)cc1`, the IC50 is 6.1 µM.

Consider `Fc1ccc(CNc2nc(NCc3ccccc3)c3ccccc3n2)cc1`, for which the half-inhibitory concentration (IC50) is 2.8 µM. `Clc1ccccc1CNc1nc(NCc2ccccc2)c2ccccc2n1`: the IC50 was 4.1 µM. As to `Brc1ccccc1CNc1nc(NCc2ccccc2)c2ccccc2n1`, the 50% inhibitory concentration (IC50) was 6.7 µM. Turning to `Fc1cccc(CNc2nc(NCc3ccccc3)c3ccccc3n2)c1`, the IC50 was 1.1 µM.

As to `Cc1ccccc1CNc1nc(NCc2ccccc2)c2ccccc2n1`, the IC50 is 10 µM. For the molecule `CN(c1ccccc1)c1nc(N)nc(CCl)n1`, the IC50 is 31 µM (inactive). For `COc1ccccc1Nc1nc(N)nc(CCl)n1`, the IC50 is 21 µM (inactive). Take `Cc1c(Cl)cccc1Nc1nc(N)nc(CCl)n1`: the half-inhibitory concentration (IC50) is 5.9 µM. For `N#C/C(=C(\O)COC(=O)C1COc2ccccc2O1)c1nc2ccccc2[nH]1` (stereo not drawn) the value was 10 µM; for `Clc1ccc(CNc2nc(NCc3ccccc3)c3ccccc3n2)cc1`, 3.3 µM; for `COc1cc([N+](=O)[O-])ccc1Nc1nc(N)nc(CCl)n1`, 22 µM (inactive). For `Brc1ccc(CNc2nc(NCc3ccccc3)c3ccccc3n2)cc1`, the IC50 was 6.7 µM.

As to `COc1ccc(CNc2nc(NCc3ccccc3)c3ccccc3n2)cc1`, the IC50 is 3.3 µM.

For the molecule `Cc1cc(OCC(=O)OC/C(O)=C(/C#N)c2nc3ccccc3[nH]2)ccc1Cl`, the IC50 was 16 µM (inactive). Turning to `N#C/C(=C(\O)COC(=O)CNc1ccc(C(F)(F)F)cc1[N+](=O)[O-])c1nc2ccccc2[nH]1`, the IC50 was 6.5 µM. On to `Nc1nc(CCl)nc(Nc2ccc(Oc3ccccc3)cc2)n1`, for which the IC50 is 3.7 µM. With `Clc1ccc(CNc2nc(NCc3ccccc3)c3ccccc3n2)cc1Cl`, the IC50 is 4.6 µM. For `Nc1nc(CCl)nc(N2CCc3ccccc32)n1` the value was 10.4 µM (inactive); for `Nc1nc(CCl)nc(Nc2ccc(Cl)cc2)n1`, 8 µM; for `Cc1cccc(Nc2nc(N)nc(CCl)n2)c1C`, 27 µM (inactive). For `Nc1nc(CCl)nc(Nc2ccc(F)cc2)n1`, the IC50 was 31 µM (inactive). Consider `N#C/C(=C(\O)COC(=O)CCC(=O)c1ccc2c(c1)OCCO2)c1nc2ccccc2[nH]1`, for which the IC50 was 6.3 µM. Consider `Cc1cccc(C)c1OCC(=O)OC/C(O)=C(/C#N)c1nc2ccccc2[nH]1`, for which the IC50 is 15 µM (inactive). In the case of `COc1cccc(CNc2nc(NCc3ccccc3)c3ccccc3n2)c1`, the IC50 was 1.7 µM. Regarding `COc1ccccc1CNc1nc(NCc2ccccc2)c2ccccc2n1`, the IC50 is 4.8 µM.
